Assay results: publication PMC4196715 (American journal of transplantation : official journal of …, 2014)
Like-named read-outs stand apart in the source and are kept apart here.

Legend:
[1] = system: splenic CD4+ and CD8+ T cells of heart graft recipients; assay type: in vivo, mouse; details: for CD4+ T cell IFNγ production enhanced by transplantation / CD8+ T cell IFNγ production enhanced by transplantation: splenocytes, day 10–11 post-transplant
[2] = Pharmacokinetics after i.p. administration; assay type: in vivo, mice; details: for AUC 0-infinity / Apparent volume of distribution / Disposition rate constant: i.p., AZD8055 10 mg/kg plasma, RAPA 1 mg/kg whole blood; for concentration at 8 h: 10 mg/kg; for half-life: plasma (AZD8055), whole blood (RAPA), ip
[3] = system: BALB/c to B6 cardiac allograft model; assay type: in vivo, mouse; details: for graft histology on days 10–11: H&E, no-IS grafts showed severe cellular rejection; for Foxp3 mRNA expression in allografts: PCR, RAPA being superior to AZD8055; for enhancement of graft-infiltrating Foxp3+ Treg: immunoperoxidase staining of allograft, vs no IS
[4] = system: B6 CD3+ T cells (CD4+ and CD8+ T cell proliferation); test: T cell proliferation by CFSE dilution after anti-CD3/CD28 bead stimulation; assay type: cell-based, mouse
Method in brief: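 B6 CD3+ T cells were isolated by negative selection and CFSE-labelled. 1×10^5 cells were stimulated with 2.5×10^4 CD3/CD28 Dynabeads for 5 days. Test compound (10 mM DMSO stock) was added at the start of culture, from 1.95 to 1000 nM. CFSE dilution was gated on CD4+ or CD8+ cells and expressed as percent suppression versus stimulated cells without inhibitor. n=3–4 experiments; means ± SD; t tests.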

Renal function = assay type: in vivo, mouse; details: after 10 days of treatment
Method in brief: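 B6 recipients of BALB/c heterotopic heart grafts were given test compound at 10 mg/kg twice daily i.p. (days 2–11) in PBS with 0.02% Tween 80 and 0.26% polyethylene glycol. Serum creatinine was measured after 10 days of treatment, n=4.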

[5] = ref Dr. A.D. McCormick, Astrazeneca, UK, personal communication; cited from earlier work
[6] = oral dosing, Phase I; cited from earlier work
[7] = mice, oral administration; cited from earlier work
[8] = i.v. administration, B6 mice; cited from earlier work

Structure (SMILES) | CD4+ T cell IFNγ production enhanced by transplantation [1] | CD8+ T cell IFNγ production enhanced by transplantation [1] | AUC 0-infinity [2] | Apparent volume of distribution [2] | Disposition rate constant [2] | half-life ([2]; mouse) | graft histology on days 10–11 [3] | Foxp3 mRNA expression in allografts [3] | enhancement of graft-infiltrating Foxp3+ Treg [3] | further results
COc1ccc(-c2ccc3c(N4CCOC[C@@H]4C)nc(N4CCOC[C@@H]4C)nc3n2)cc1CO [AZD8055, (5-{2,4-Bis[(3S)-3-methylmorpholin-4-yl]pyrido[2,3-d]pyrimidin-7-yl}-2-methoxyphenyl) methanol] | reaching the same levels as in naïve mice | inhibited completely | 26.2 µg/mL/h | 37 mL | 0.205 h⁻¹ | 3.4 h | comparatively mild mononuclear cell infiltrate | increased | 7–10 fold | percentage of IFN-producing CD4+ and CD8+ T cells compared with animals given RAPA ([1]; day 20 post-transplant, not sustained at day 80): higher; concentration at 8 h ([2]; mouse, in vivo): 200 nM; concentration at 8 h ([2]; mouse, plasma, intraperitoneal): ≥ 200 nM; concentrations at which AZD8055 surpassed the ability of RAPA to inhibit T cell proliferation ([4]; CD4+ and CD8+ T cells, CD3/CD28 beads, 5 days): ≥ 200 nM; concentration dependence of inhibition of T cell proliferation ([4]; concentrations tested between 1.95 nM and 1000 nM): dose-related inhibitory effect; adverse effects on renal function (Renal function): No adverse effects; serum creatinine levels (Renal function; n=4): 0.2 mg/dL; fraction in plasma bound to plasma protein [5]: approximately 95%; half-life in humans [6]: approximately 2 h; half-life [7]: approximately 2 h
CO[C@H]1C[C@@H]2CC[C@@H](C)[C@@](O)(O2)C(=O)C(=O)N2CCCC[C@H]2C(=O)O[C@H]([C@H](C)C[C@@H]2CC[C@@H](O)[C@H](OC)C2)CC(=O)[C@H](C)/C=C(\C)[C@@H](O)[C@@H](OC)C(=O)[C@H](C)C[C@H](C)/C=C/C=C/C=C/1C [RAPA, rapamycin] | more effective inhibition | inhibited completely | 1.93 µg/mL/h | 74 mL | 0.141 h⁻¹ | 4.9 h | comparatively mild mononuclear cell infiltrate | increased | 7–10 fold | concentration at 24 h ([2]; mouse, whole blood, intraperitoneal, 1 mg/kg): > 10 nM; recipients with long-term graft survival (>80 days) ([3]; 10-day course, AZD8055 10 mg/kg twice daily i.p., RAPA 1 mg/kg/day i.p.): fifty; half-life [8]: 6.4 h
